In the array DNA melting data of Ke et al. (doi:10.1101/2024.01.08.574731):

Legend:
[1] = folding enthalpy; higher = less favourable; fluorescence melt of hairpins on a sequencing array, two-state fit; details: sodium 0.088 M
Summary of the method: (§1)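 With Cy3 and quencher oligos annealed, library hairpins on a sequenced MiSeq flow cell were imaged for Cy3 fluorescence in 50 mM Na-HEPES pH 8.0, 25 mM NaCl, in 2.5 °C steps up to 60 °C. Melting temperature and folding enthalpy were derived from bootstrapped two-state fits of signals normalised to pre-quench Cy3 and to control constructs. Four replicates were combined by inverse variance, with fitted temperatures raised by 9.35 °C to match UV melts.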

[2] = melting temperature; fluorescence melt of hairpins on a sequencing array, two-state fit, raised by 9.35 °C to match UV melts; details: sodium 0.088 M
Summary of the method: as §1

| Sequence | folding enthalpy [1] | Tm [2] |
| --- | --- | --- |
| GCTCCCCGAAAGGGCAGC (((.(((....))).))) | -21 kcal/mol | 48 °C |
| GCTCCCGAAAGGGATAGC ((((((....)))..))) | -17.5 kcal/mol | 48.4 °C |
| GCTCCCGAAAGGGCTAGC ((((((....)))..))) | -12.8 kcal/mol | 38.6 °C |
| GCTCCCGAAAGGGTAAGC ((((((....)))..))) | -20.7 kcal/mol | 46.2 °C |
| GCTCCGCGAAAGCAGGGC ((.(.((....)).).)) | -16 kcal/mol | 50.1 °C |
| GCTCCGCGAAAGCGAGGC ((..(((....)))..)) | -14.4 kcal/mol | 55.6 °C |
| GCTCCGCGAAAGCGTAGC (((.(((....))).))) | -32.6 kcal/mol | 51.8 °C |
| GCTCCGCGAAAGCTGAGC ((((.((....)).)))) | -32.3 kcal/mol | 61.1 °C |
| GCTCCTGCGAAAGCAAGC (((..(((....)))))) | -9.07 kcal/mol | 26.7 °C |
| GCTCCTGGAAACAGGGGC ((.((((....)))).)) | -39.6 kcal/mol | 57.4 °C |
| GCTCGACGAAAGTCAAGC (((.(((....))).))) | -27.7 kcal/mol | 51.8 °C |
| GCTCGAGAAATCGAGC ((((((....)))))) | -37.4 kcal/mol | 66.5 °C |
| GCTCGAGGAAACTCGGGC ((.((((....)))).)) | -38.9 kcal/mol | 59.9 °C |
| GCTCGATCGAAAGATAGC (((..(((....)))))) | -11.7 kcal/mol | 28.1 °C |
| GCTCGCACGAAAGTGAGC (((..(((....)))))) | -21.2 kcal/mol | 49.6 °C |
| GCTCGCCCGAAAGGGAGC (((..(((....)))))) | -16.8 kcal/mol | 48.4 °C |
| GCTCGCGAAAGCGATAGC ((((((....)))..))) | -14.4 kcal/mol | 50.3 °C |
| GCTCGCGAAAGCGCAGC ((((((....))).))) | -19.6 kcal/mol | 54.4 °C |
| GCTCGCGAAAGCGGAGC ((((((....))).))) | -22.9 kcal/mol | 67.9 °C |
| GCTCGCGAAAGCGGTAGC ((((((....)))..))) | -15.4 kcal/mol | 51 °C |
| GCTCGCGGAAACGCGAAC (.(((((....))))).) | -11.3 kcal/mol | 48.9 °C |
| GCTCGGCCGAAAGGCAGC (((..(((....)))))) | -8.78 kcal/mol | 55.6 °C |
| GCTCGGCGAAAGCCAGC (((.(((....)))))) | -17.4 kcal/mol | 62.9 °C |

| Sequence | folding enthalpy [1] | Tm [2] |
| --- | --- | --- |
| GCTCGGCGAAAGCCATGC ((..(((....)))..)) | -10.7 kcal/mol | 49.8 °C |
| GCTCGGCGAAAGCCTTGC ((..(((....)))..)) | -11.4 kcal/mol | 50.2 °C |
| GCTCGGCGAAAGCGGGGC ((.(.((....)).).)) | -20.6 kcal/mol | 61.1 °C |
| GCTCGGCGAAAGCGGTGC ((.(.((....)).).)) | -13 kcal/mol | 57.6 °C |
| GCTCGGCGAAAGCGTAGC (((..((....))..))) | -12.9 kcal/mol | 39.3 °C |
| GCTCGGCGAAAGCTGCGC ((.(.((....)).).)) | -17.4 kcal/mol | 56.2 °C |
| GCTCGGCGAAAGCTGTGC ((.(.((....)).).)) | -15.4 kcal/mol | 60.2 °C |
| GCTCGGGGAAACTCGGGC ((.((.(....).)).)) | -26 kcal/mol | 46.6 °C |
| GCTCGGTCGAAAGACAGC (((..(((....)))))) | -12.3 kcal/mol | 41.2 °C |
| GCTCGTCGAAAGACAAGC (((.(((....))).))) | -24.7 kcal/mol | 49.5 °C |
| GCTCTAGAAATAGAGC ((((((....)))))) | -34.1 kcal/mol | 50.9 °C |
| GCTCTCGAAAGAGAGAGC ((((((....)))..))) | -19.5 kcal/mol | 57.2 °C |
| GCTCTCGAAAGAGCAGC ((((((....))).))) | -15.4 kcal/mol | 48.2 °C |
| GCTCTCGAAAGAGCGAGC ((((((....)))..))) | -15.1 kcal/mol | 49.3 °C |
| GCTCTCGAAAGAGGAGC ((((((....))).))) | -29.2 kcal/mol | 50.6 °C |
| GCTCTCGAAAGAGGCAGC ((((((....)))..))) | -15.5 kcal/mol | 42.3 °C |
| GCTCTCGGAAACGAAAGC (((.(((....))).))) | -28.5 kcal/mol | 39.4 °C |
| GCTCTGACGAAAGTCAGC (((..(((....)))))) | -7.47 kcal/mol | 31.3 °C |
| GCTCTGCGAAAGCATGGC ((..(((....)))..)) | -19.6 kcal/mol | 40.1 °C |
| GCTCTGCGAAAGCGGCGC ((.(.((....)).).)) | -17.2 kcal/mol | 50.5 °C |
| GCTCTGCGAAAGCTGCGC ((.(.((....)).).)) | -18.4 kcal/mol | 44.2 °C |
| GCTCTGCGAAAGCTGGGC ((.(.((....)).).)) | -21.4 kcal/mol | 54.3 °C |
| GCTCTGGAAACAGAGC ((((((....)))))) | -37.3 kcal/mol | 62.2 °C |

| Sequence | folding enthalpy [1] | Tm [2] |
| --- | --- | --- |
| GCTCTGGGAAACCAAAGC (((.(((....))).))) | -23.7 kcal/mol | 35.5 °C |
| GCTCTGGGAAACCGGAGC ((((.((....)).)))) | -52.9 kcal/mol | 57.2 °C |
| GCTCTGGGAAACTAGGGC ((.((.(....).)).)) | -27.7 kcal/mol | 36.5 °C |
| GCTCTGTCGAAAGACAGC (((..(((....)))))) | -8.62 kcal/mol | 36.5 °C |
| GCTCTTCGAAAGAAAGC (((.(((....)))))) | -20.6 kcal/mol | 36.1 °C |
| GCTCTTGGAAACAAGAAC (.(((((....))))).) | -16.3 kcal/mol | 31.4 °C |
| GCTGAACGAAAGTTAAGC (((.(((....))).))) | -31.4 kcal/mol | 50.6 °C |
| GCTGAACGAAAGTTGAGC (((.(((....))).))) | -31.4 kcal/mol | 48.7 °C |
| GCTGACGAAAGTCAAAGC ((((((....)))..))) | -17.9 kcal/mol | 48.7 °C |
| GCTGACGAAAGTCAAGC ((((((....))).))) | -28.8 kcal/mol | 56.3 °C |
| GCTGACGAAAGTCATAGC ((((((....)))..))) | -15.9 kcal/mol | 47.1 °C |
| GCTGACGAAAGTCGGAGC ((((((....)))..))) | -16.5 kcal/mol | 45.7 °C |
| GCTGACGAAAGTCGTAGC ((((((....)))..))) | -21.6 kcal/mol | 47.1 °C |
| GCTGACGAAAGTCTAAGC ((((((....)))..))) | -19.1 kcal/mol | 47.1 °C |
| GCTGACGCGAAAGCGAGC (((..(((....)))))) | -13.9 kcal/mol | 47.1 °C |
| GCTGACGGAAACATCAGC (((((.(....).))))) | -35.1 kcal/mol | 44.3 °C |
| GCTGACGGAAACGCCAAC (.((.((....)).)).) | -14.1 kcal/mol | 25.9 °C |
| GCTGACTCGAAAGAGAGC (((..(((....)))))) | -14.6 kcal/mol | 31.6 °C |
| GCTGAGCGAAAGCACGGC ((.(.((....)).).)) | -21.5 kcal/mol | 56.8 °C |
| GCTGAGCGAAAGCATAGC (((..((....))..))) | -18.9 kcal/mol | 50 °C |
| GCTGAGCGAAAGCTGTGC ((..(((....)))..)) | -17.8 kcal/mol | 45.5 °C |
| GCTGAGGCGAAAGCCAGC (((..(((....)))))) | -22.3 kcal/mol | 52.8 °C |
| GCTGAGGGAAACCTCAAC (.(((((....))))).) | -18.9 kcal/mol | 36.6 °C |

| Sequence | folding enthalpy [1] | Tm [2] |
| --- | --- | --- |
| GCTGATCCGAAAGGAAGC (((..(((....)))))) | -18 kcal/mol | 39 °C |
| GCTGATCGAAAGATAAGC (((.(((....))).))) | -35.1 kcal/mol | 49.5 °C |
| GCTGATCGAAAGATGAGC (((.(((....))).))) | -32.2 kcal/mol | 48 °C |
| GCTGATGAAAATCAGC ((((((....)))))) | -35.8 kcal/mol | 60.6 °C |
| GCTGATGCGAAAGCAAGC (((..(((....)))))) | -19.4 kcal/mol | 43.5 °C |
| GCTGATGGAAACATCAAC (.(((((....))))).) | -21 kcal/mol | 36 °C |
| GCTGATGGAAACGTCAGC (((((.(....).))))) | -40.3 kcal/mol | 53.3 °C |
| GCTGCCACGAAAGTGAGC (((..(((....)))))) | -13.1 kcal/mol | 50.2 °C |
| GCTGCCCGAAAGGGTAGC (((.(((....))).))) | -40.5 kcal/mol | 69 °C |
| GCTGCCGAAAGGCAAAGC ((((((....)))..))) | -14.8 kcal/mol | 57.1 °C |
| GCTGCCGAAAGGCTCAGC ((((((....)))..))) | -15 kcal/mol | 44.4 °C |
| GCTGCCGGAAACAGCAGC (((((.(....).))))) | -34.1 kcal/mol | 53.8 °C |
| GCTGCCGGAAACGGTGGC ((..(((....)))..)) | -40 kcal/mol | 55.1 °C |
| GCTGCGACGAAAGTCAGC (((..(((....)))))) | -13.4 kcal/mol | 51.4 °C |
| GCTGCGCGAAAGCACCGC ((.(.((....)).).)) | -21.4 kcal/mol | 41.3 °C |
| GCTGCGCGAAAGCCTAGC (((..((....))..))) | -15.7 kcal/mol | 42.4 °C |
| GCTGCGCGAAAGCTCAGC ((((.((....)).)))) | -35.4 kcal/mol | 64.4 °C |
| GCTGCTGCGAAAGCAAGC (((..(((....)))))) | -11.7 kcal/mol | 54.1 °C |
| GCTGCTGGAAACAGTGGC ((..(((....)))..)) | -40.2 kcal/mol | 47.6 °C |
| GCTGCTGGAAACGGTAGC (((.(.(....).).))) | -31.3 kcal/mol | 41.3 °C |
| GCTGGAGGAAACTCTGGC ((..(((....)))..)) | -28 kcal/mol | 41.6 °C |
| GCTGGCCGAAAGGCAGC (((.(((....)))))) | -20.6 kcal/mol | 65.8 °C |
